Experiment [1] deals with Serine/threonine-protein kinase N2 (Homo sapiens) (UniProt Q16513). Briefly: Inhibition of PRK2 (unknown origin) at 10 uM incubated for 30 mins in presence of [gamma-33P]ATP by multidrop micro reagent based assay relative to control. Summed up: (§1)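 Single-concentration screen across a panel of 85 protein kinases. Activity is expressed as a percentage of control incubations run without inhibitor.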

Experiment [2] concerns the target Tyrosine-protein kinase SYK (Homo sapiens) (UniProt P43405). As to the kind of experiment: Inhibition of SYK (unknown origin) at 10 uM incubated for 30 mins in presence of [gamma-33P]ATP by multidrop micro reagent based assay relative to control; values are per cent of control.
Experiment [3] deals with T1, Serine/threonine-protein kinase Nek2 (Homo sapiens) (UniProt P51955).
T1 sequence (whole entry): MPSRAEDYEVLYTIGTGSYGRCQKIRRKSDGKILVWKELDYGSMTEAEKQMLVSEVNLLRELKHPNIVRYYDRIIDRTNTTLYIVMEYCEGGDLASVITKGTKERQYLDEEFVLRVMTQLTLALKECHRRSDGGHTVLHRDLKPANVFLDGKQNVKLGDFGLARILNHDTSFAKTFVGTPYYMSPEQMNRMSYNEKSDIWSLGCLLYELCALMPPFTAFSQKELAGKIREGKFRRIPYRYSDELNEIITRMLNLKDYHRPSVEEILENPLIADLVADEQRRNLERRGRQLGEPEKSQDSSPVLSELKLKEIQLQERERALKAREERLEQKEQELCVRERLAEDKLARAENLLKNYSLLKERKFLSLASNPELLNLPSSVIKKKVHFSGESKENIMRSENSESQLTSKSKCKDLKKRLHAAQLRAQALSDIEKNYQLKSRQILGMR
Briefly: Inhibition of NEK2a (unknown origin) at 10 uM incubated for 30 mins in presence of [gamma-33P]ATP by multidrop micro reagent based assay relative to control; values are per cent of control.

Experiment [4] has as its target Ribosomal protein S6 kinase alpha-1 (Homo sapiens) (UniProt Q15418). As to the kind of experiment: Inhibition of RSK1 (unknown origin) at 10 uM incubated for 30 mins in presence of [gamma-33P]ATP by multidrop micro reagent based assay relative to control. The method, boiled down: as §1
Experiment [5] concerns the target Mitogen-activated protein kinase kinase kinase 11 (Homo sapiens) (UniProt Q16584). Briefly: Inhibition of MLK3 (unknown origin) at 10 uM incubated for 30 mins in presence of [gamma-33P]ATP by multidrop micro reagent based assay relative to control.
Experiment [6] deals with Insulin receptor (Homo sapiens) (UniProt P06213). Briefly: Inhibition of His-tagged IR (unknown origin) at 10 uM incubated for 30 mins in presence of [gamma-33P]ATP by multidrop micro reagent based assay relative to control.
Experiment [7] deals with Serine/threonine-protein kinase D1 (Homo sapiens) (UniProt Q15139). Briefly: Residual activity of PKD1 (unknown origin) at 10 uM incubated for 30 mins in presence of [gamma-33P]ATP by multidrop micro reagent based assay relative to control.
Experiment [8] concerns the target Leucine-rich repeat serine/threonine-protein kinase 2 (Homo sapiens, UniProt Q5S007). As to the kind of experiment: Inhibition of LRRK2 (unknown origin) at 10 uM incubated for 30 mins in presence of [gamma-33P]ATP by multidrop micro reagent based assay relative to control.
Experiment [9] addresses Mitogen-activated protein kinase 13 (Homo sapiens) (UniProt O15264). As to the kind of experiment: Residual activity of p38delta MAPK (unknown origin) at 10 uM incubated for 30 mins in presence of [gamma-33P]ATP by multidrop micro reagent based assay relative to control.
In experiment [10] the target is Ephrin type-A receptor 2 (Homo sapiens) (UniProt P29317). Briefly: Inhibition of EPH A2 (unknown origin) at 10 uM incubated for 30 mins in presence of [gamma-33P]ATP by multidrop micro reagent based assay relative to control; values are per cent of control.
In experiment [11] the target is MAP/microtubule affinity-regulating kinase 3 (Homo sapiens) (UniProt P27448). As to the kind of experiment: Inhibition of MARK3 (unknown origin) at 10 uM incubated for 30 mins in presence of [gamma-33P]ATP by multidrop micro reagent based assay relative to control; values are per cent of control.
Experiment [12] concerns the target Maternal embryonic leucine zipper kinase (Homo sapiens) (UniProt Q14680). Briefly: Inhibition of MELK (unknown origin) at 10 uM incubated for 30 mins in presence of [gamma-33P]ATP by multidrop micro reagent based assay relative to control; values are per cent of control.
Experiment [13] has as its target MAP kinase-activated protein kinase 2 (Homo sapiens) (UniProt P49137). As to the kind of experiment: Inhibition of MAPKAPK2 (unknown origin) at 1 uM incubated for 30 mins in presence of [gamma-33P]ATP by multidrop micro reagent based assay relative to control; values are per cent of control.
Experiment [14] concerns the target Serine/threonine-protein kinase Chk1 (Homo sapiens) (UniProt O14757). Briefly: Inhibition of CHK1 (unknown origin) at 1 uM incubated for 30 mins in presence of [gamma-33P]ATP by multidrop micro reagent based assay relative to control; values are per cent of control.
Experiment [15] has as its target Dual specificity tyrosine-phosphorylation-regulated kinase 1A (Homo sapiens) (UniProt Q13627). As to the kind of experiment: Inhibition of DYRK1A (unknown origin) at 1 uM incubated for 30 mins in presence of [gamma-33P]ATP by multidrop micro reagent based assay relative to control; values are per cent of control.
Experiment [16] concerns the target Leucine-rich repeat serine/threonine-protein kinase 2 (Mus musculus) (UniProt Q5S006). As to the kind of experiment: Inhibition of LRRK2 in mouse Swiss-3T3 cells at 10 uM using Nictide as substrate by immunoblot analysis. It counts as cell-based. On the technique in general: A western blot detects proteins with antibodies after separation by electrophoresis.
In experiment [17] the target is Rho-associated protein kinase 2 (Homo sapiens, UniProt O75116). As to the kind of experiment: Inhibition of His6-tagged ROCK2 (2 to 543 residues) (unknown origin) using peptide as substrate incubated for 15 mins in presence of ATP by immunoblotting analysis.
Experiment [18] has as its target Leucine-rich repeat serine/threonine-protein kinase 2 (Homo sapiens, UniProt Q5S007, A2016T/G2019S). Briefly: Inhibition of GST-tagged LRRK2 G2019S/A2016T mutant (1326 to 2527 residues) (unknown origin) in presence of ATP.
The target of experiment [19] is Myosin light chain kinase, smooth muscle (Homo sapiens) (UniProt Q15746). Briefly: Inhibition of SmMLCK (unknown origin) at 0.1 uM incubated for 30 mins in presence of [gamma-33P]ATP by multidrop micro reagent based assay relative to control. The method, boiled down: as §1
Experiment [20] deals with Leucine-rich repeat serine/threonine-protein kinase 2 (Mus musculus) (UniProt Q5S006). Briefly: Inhibition of LRRK2 in mouse Swiss-3T3 cells at 0.3 uM using Nictide as substrate by immunoblot analysis. In kind it is cell-based.
Experiment [21] deals with Misshapen-like kinase 1 (Homo sapiens) (UniProt Q8N4C8). Briefly: Inhibition of MINK1 (unknown origin) at 0.1 uM incubated for 30 mins in presence of [gamma-33P]ATP by multidrop micro reagent based assay relative to control.

The source made the active and inactive calls. The calls are words filed in the database; no cut-off is given here.

Leucine-rich repeat serine/threonine-protein kinase 2 (Mus musculus), sequence (Q5S006 whole entry, the tested form may be a part): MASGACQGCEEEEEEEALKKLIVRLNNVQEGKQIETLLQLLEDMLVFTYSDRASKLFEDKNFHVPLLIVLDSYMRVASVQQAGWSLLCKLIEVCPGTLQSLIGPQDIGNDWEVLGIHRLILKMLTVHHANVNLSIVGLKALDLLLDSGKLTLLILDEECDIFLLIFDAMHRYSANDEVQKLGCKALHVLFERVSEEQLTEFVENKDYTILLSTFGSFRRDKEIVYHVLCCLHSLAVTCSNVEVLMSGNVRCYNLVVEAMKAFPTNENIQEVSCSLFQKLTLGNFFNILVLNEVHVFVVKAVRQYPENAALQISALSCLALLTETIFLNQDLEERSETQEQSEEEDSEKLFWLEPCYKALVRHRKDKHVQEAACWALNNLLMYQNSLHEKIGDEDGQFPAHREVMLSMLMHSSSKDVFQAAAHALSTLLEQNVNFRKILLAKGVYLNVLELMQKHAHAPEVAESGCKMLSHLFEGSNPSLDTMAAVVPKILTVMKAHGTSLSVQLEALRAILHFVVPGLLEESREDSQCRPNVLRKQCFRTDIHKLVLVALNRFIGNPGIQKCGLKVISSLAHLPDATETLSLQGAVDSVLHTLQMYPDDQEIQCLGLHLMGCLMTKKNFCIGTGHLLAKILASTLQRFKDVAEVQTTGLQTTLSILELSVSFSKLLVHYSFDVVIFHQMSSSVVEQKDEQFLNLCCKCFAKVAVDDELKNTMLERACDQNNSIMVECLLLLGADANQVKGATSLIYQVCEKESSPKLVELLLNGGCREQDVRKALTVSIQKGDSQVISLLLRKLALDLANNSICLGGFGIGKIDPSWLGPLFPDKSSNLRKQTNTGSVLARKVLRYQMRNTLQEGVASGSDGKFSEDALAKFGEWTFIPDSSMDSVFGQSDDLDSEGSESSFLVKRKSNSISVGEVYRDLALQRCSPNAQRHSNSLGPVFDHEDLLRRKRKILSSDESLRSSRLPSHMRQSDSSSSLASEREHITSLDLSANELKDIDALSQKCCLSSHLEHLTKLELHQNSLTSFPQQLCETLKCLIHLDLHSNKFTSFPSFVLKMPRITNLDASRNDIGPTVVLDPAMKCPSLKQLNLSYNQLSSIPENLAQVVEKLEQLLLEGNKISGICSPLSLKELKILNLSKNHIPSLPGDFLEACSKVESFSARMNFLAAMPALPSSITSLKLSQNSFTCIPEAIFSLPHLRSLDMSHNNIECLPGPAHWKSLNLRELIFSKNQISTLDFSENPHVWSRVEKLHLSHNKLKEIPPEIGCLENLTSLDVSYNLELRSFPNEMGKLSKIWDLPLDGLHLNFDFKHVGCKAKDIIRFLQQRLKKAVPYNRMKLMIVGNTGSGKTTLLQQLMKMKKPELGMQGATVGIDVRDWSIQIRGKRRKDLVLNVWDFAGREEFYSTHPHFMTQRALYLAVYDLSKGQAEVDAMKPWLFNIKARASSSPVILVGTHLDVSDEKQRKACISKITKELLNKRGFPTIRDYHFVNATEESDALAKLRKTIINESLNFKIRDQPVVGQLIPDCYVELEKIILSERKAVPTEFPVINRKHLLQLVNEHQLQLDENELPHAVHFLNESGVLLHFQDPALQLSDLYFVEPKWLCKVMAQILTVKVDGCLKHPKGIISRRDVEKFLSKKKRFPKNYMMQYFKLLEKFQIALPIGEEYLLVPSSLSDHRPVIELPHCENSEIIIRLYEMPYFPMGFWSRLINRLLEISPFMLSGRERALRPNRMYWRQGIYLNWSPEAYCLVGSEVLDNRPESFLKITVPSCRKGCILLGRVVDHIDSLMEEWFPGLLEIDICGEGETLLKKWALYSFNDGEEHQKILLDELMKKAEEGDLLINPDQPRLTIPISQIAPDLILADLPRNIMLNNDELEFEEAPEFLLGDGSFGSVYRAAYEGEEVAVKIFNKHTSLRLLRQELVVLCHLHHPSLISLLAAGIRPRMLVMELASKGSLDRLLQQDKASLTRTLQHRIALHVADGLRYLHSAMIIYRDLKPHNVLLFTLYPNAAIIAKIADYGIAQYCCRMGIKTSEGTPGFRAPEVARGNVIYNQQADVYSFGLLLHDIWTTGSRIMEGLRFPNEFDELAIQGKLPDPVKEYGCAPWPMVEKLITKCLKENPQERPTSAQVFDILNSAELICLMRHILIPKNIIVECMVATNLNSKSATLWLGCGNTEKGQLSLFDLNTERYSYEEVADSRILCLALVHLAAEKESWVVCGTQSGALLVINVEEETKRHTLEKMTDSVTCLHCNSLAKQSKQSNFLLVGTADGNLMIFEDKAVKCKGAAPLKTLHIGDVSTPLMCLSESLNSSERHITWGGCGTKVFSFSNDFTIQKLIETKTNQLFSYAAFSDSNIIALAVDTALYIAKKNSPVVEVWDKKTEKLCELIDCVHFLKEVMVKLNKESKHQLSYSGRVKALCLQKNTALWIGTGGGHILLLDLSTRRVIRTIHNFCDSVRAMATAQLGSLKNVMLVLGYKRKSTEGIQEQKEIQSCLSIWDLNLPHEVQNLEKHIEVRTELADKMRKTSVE
Serine/threonine-protein kinase D1 (Homo sapiens), sequence (Q15139 whole entry, looked up): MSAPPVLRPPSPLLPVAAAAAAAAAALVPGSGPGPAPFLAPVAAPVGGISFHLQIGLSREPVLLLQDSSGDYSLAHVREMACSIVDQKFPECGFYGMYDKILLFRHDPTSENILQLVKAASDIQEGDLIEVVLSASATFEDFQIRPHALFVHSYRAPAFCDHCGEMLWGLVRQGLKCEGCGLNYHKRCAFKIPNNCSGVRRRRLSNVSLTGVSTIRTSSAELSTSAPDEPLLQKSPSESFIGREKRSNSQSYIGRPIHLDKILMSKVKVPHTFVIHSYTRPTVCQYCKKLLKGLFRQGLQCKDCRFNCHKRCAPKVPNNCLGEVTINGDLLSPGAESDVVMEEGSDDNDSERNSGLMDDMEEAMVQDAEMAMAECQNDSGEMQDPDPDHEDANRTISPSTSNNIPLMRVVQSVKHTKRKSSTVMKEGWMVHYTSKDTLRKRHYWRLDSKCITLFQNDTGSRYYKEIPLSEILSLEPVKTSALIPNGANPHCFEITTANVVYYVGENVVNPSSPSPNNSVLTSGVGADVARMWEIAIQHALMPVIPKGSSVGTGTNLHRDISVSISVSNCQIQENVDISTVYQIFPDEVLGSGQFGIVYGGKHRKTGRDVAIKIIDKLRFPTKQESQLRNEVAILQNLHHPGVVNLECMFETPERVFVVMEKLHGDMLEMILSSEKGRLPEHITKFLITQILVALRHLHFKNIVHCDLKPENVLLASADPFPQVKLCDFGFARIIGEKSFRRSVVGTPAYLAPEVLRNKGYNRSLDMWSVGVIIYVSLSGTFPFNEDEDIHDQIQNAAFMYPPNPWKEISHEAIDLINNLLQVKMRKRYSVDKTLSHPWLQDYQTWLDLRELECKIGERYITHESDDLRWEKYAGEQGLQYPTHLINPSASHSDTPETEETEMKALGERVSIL
Serine/threonine-protein kinase N2 (Homo sapiens), sequence (Q16513 whole entry, looked up): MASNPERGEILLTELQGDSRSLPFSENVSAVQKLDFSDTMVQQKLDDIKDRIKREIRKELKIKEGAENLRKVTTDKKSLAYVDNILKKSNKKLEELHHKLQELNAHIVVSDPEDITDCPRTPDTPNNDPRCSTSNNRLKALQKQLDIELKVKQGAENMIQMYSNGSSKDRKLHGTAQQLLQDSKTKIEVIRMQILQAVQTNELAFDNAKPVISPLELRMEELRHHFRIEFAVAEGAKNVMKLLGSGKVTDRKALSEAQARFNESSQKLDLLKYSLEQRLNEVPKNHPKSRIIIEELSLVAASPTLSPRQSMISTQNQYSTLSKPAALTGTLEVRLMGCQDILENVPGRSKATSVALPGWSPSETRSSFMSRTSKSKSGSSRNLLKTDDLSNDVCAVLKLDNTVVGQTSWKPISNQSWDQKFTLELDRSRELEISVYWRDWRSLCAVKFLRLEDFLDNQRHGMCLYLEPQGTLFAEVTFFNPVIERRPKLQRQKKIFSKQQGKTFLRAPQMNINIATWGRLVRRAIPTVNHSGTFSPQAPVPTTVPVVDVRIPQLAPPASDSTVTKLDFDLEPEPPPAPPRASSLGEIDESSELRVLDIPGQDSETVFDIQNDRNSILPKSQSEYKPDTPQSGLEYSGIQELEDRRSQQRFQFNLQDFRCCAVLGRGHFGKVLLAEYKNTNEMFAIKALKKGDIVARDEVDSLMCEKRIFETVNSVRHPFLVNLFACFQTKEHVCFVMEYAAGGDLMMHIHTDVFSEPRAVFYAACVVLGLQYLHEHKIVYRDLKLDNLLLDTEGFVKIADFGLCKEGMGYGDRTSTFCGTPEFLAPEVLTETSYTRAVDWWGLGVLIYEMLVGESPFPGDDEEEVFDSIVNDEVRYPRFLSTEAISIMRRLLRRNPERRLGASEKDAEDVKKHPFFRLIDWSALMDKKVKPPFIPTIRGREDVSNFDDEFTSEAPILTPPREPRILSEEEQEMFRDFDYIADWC
Mitogen-activated protein kinase 13 (Homo sapiens), sequence (O15264 whole entry): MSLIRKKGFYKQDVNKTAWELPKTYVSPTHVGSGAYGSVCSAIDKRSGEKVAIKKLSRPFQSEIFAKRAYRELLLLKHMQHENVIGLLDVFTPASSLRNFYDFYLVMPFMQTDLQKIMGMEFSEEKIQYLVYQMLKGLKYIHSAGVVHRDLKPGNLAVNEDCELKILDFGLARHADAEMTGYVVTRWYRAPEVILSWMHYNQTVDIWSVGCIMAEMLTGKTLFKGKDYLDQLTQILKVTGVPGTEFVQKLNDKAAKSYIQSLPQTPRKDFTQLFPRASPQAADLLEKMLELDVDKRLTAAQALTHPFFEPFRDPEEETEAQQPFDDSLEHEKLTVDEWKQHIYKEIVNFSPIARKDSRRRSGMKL

What is called inhibition is the change of the read-out against control, counted positive when it falls. Consider `C[C@@H](N)[C@H]1CC[C@H](C(=O)Nc2ccncc2)CC1`, for which the inhibition in [1] was determined as 7%; in experiment [4], 26%; in [5], 110%; in [6], 113%; in [8], 22%. The residual activity in experiment [2] came out at 94%; in [3], 104%; in experiment [7] it was 89%; in experiment [9], 86%; in experiment [10], 106%; in experiment [11], 105%. Besides, the residual activity in experiment [12] worked out at 79%.

The term IC50 denotes the concentration that inhibits the measured activity by half. For `CC1=C(C(=O)Nc2cc3cn[nH]c3cc2F)C(c2ccc(C(F)(F)F)cc2)CC(=O)N1` (stereo unspecified), the residual activity was 91% in [13], 111% in [14] and 98% in experiment [15]. Besides, in [16], the inhibition entry is “inactive”. The IC50 in experiment [17] came out at 0.063 µM.

As to `Cc1cncc2cccc(S(=O)(=O)N3CCCNC[C@@H]3C)c12`, the IC50 in experiment [18] worked out at 3.3 µM.

With `CCN(CC)CCNC(=O)c1c(C)[nH]c(/C=C2\C(=O)Nc3ccc(F)cc32)c1C`, the inhibition in experiment [19] came out at 49%; in [21], 46%. Also, in [20], the inhibition result is “Active”.

The values are drawn from ChEMBL document CHEMBL5705888, “Substrate specificity and inhibitors of LRRK2, a protein kinase mutated in Parkinson's disease” (Biochem J, 2009).
